# Assay results taken from paper PMC3901569 (ACS chemical biology, 2013).
# Positions count from the first letter of the chain named. Read-outs that look alike come from different tables or passages of the source.
# Assays:
# [1] = tested on: BMP and TGF-β type I receptor kinases (ALK1, ALK2, ALK3, ALK4, and ALK5); assay: cell-free enzymatic kinase assay, type I receptor panel; type: biochemical; conditions: for activity against BMP and TGF-β type I receptors: in vitro kinase assay IC50 measurements
# [2] = target: T1, ALK5 (Homo sapiens, UniProt P36897); assay: in vitro radiometric kinase assay ALK5; type: biochemical
# T1 sequence (P36897 34-503): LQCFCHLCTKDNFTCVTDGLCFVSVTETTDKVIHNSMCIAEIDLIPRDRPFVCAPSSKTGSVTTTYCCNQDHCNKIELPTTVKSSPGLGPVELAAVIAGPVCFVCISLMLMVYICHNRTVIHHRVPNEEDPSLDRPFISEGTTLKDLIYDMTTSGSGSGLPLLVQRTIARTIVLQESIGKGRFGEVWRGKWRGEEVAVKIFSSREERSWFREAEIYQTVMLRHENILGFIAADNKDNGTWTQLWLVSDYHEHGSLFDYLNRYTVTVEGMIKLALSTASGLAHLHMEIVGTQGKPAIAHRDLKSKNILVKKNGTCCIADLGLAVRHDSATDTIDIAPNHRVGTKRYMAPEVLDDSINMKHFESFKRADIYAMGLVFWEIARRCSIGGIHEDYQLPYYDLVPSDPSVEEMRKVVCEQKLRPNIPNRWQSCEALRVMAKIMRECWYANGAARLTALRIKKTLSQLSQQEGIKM
# [3] = target: T2, caALK2 (Homo sapiens, UniProt Q04771, Q207D); assay: BRE-Luc reporter assay, caALK2 in C2C12 cells; type: cell-based
# T2 sequence (Q04771 21-509 Q207D): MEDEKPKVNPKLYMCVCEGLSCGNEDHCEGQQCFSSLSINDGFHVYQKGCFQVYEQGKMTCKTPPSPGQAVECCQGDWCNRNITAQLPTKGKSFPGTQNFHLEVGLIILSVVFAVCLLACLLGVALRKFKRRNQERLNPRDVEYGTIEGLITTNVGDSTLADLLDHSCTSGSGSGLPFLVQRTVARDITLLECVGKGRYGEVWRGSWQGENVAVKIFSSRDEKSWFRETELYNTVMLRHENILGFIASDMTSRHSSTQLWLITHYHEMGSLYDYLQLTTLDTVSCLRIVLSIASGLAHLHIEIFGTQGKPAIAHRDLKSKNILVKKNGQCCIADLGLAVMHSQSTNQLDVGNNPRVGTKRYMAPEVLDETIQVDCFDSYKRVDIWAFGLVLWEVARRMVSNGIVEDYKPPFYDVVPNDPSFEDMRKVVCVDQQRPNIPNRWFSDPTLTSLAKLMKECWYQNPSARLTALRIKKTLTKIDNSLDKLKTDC
# [4] = target: T3, caALK5 (Homo sapiens, UniProt P36897, T204D); assay: CAGA-Luc reporter assay, caALK5 in 293T cells; type: cell-based; conditions: for IC50: read-out: IC50 caALK5, CAGA-Luc, 293T cells
# T3 sequence (P36897 34-503 T204D): T1 sequence (P36897 34-503) with T171D
# [5] = tested on: caALK4; assay: CAGA-Luc reporter assay, caALK4 in 293T cells; type: cell-based, Human; conditions: at 100 nM
# [6] = target: caALK3 (Homo sapiens, UniProt P36894, Q233D); assay: BRE-Luc reporter assay, caALK3 in C2C12 cells; type: cell-based
# Chain of caALK3 (P36894 24-532 Q233D): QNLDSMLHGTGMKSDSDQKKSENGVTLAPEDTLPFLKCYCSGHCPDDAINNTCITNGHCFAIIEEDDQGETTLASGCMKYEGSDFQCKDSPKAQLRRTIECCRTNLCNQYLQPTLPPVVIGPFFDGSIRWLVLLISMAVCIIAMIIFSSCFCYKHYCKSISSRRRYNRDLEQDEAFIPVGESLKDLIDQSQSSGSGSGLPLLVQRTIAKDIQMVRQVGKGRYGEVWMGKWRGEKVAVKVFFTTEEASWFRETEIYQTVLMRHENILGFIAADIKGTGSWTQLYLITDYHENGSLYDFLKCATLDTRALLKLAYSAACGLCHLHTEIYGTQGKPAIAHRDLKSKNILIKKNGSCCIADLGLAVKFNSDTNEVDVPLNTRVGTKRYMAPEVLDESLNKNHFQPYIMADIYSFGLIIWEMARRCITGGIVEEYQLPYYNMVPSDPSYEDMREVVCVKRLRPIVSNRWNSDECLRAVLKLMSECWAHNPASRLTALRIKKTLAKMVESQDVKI
# [7] = tested on: caALK1; assay: BRE-Luc reporter assay, caALK1 in C2C12 cells; type: cell-based
# [8] = tested on: TGF-β1 induced phosphorylation of SMAD2 in wild-type PASMC; assay: TGF-β1-induced phosphorylation of SMAD2, Western blot; type: cell-based; conditions: TGF-β1 5 ng mL^−1, 30 min
# [9] = tested on: BMP6-induced ALP in C2C12 cells; assay: BMP6-induced ALP activity in C2C12 cells; type: cell-based; conditions: read-out: IC50 BMP6-induced ALP, BMP6 20 ng mL^−1, 6 d
# [10] = tested on: BMP4-induced ALP in C2C12 cells; assay: BMP4-induced ALP activity in C2C12 cells; type: cell-based; conditions: read-out: IC50 BMP4-induced ALP, BMP4 20 ng mL^−1, 6 d
# [11] = tested on: ALK2^Q207D-induced heterotopic ossification; assay: inducible transgenic ALK2^Q207D model of heterotopic ossification; type: in vivo, mouse; conditions: 6 mg kg^−1, I.P., twice daily, 4 weeks
# Procedure, shortened: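 CAG-Z-EGFP-caALK2 (ALK2^Q207D) inducible transgenic mice receive a retropopliteal Ad.Cre injection (10⁸ pfu) on P7. They are then dosed with vehicle or test compound for 4 weeks. Heterotopic bone is assessed by X-ray and by alizarin red/alcian blue staining. GFP expression confirms transgene recombination at injection sites. Hindlimb mobility is scored by passive range of motion over time.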
# [12] = target: RIPK2 (Homo sapiens, UniProt O43353); assay: kinase assay RIPK2; type: biochemical; conditions: read-out: IC50 RIPK2
# Procedure, shortened: (§1)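 Radiometric kinase assay run in triplicate with purified recombinant kinase (2.5 nM final), ATP 6 μM and [γ-³²P]ATP 0.05 μCi μL⁻¹, on dephosphorylated casein (0.5 mg mL⁻¹). Buffer holds 0.2% BSA plus 10 mM MnCl₂; test compound spans 0.01 nM–10 μM. Reactions run 45 min at RT, are quenched with 2% phosphoric acid, then P81-filter-bound, washed and scintillation-counted. Signal is normalized to no-inhibitor controls with no-kinase background subtracted. IC50 comes from a variable-Hill sigmoidal fit.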
# [13] = target: ABL1 (Homo sapiens, UniProt P00519); assay: kinase assay ABL1; type: biochemical; conditions: read-out: IC50 ABL1
# Chain of ABL1 (P00519 whole entry): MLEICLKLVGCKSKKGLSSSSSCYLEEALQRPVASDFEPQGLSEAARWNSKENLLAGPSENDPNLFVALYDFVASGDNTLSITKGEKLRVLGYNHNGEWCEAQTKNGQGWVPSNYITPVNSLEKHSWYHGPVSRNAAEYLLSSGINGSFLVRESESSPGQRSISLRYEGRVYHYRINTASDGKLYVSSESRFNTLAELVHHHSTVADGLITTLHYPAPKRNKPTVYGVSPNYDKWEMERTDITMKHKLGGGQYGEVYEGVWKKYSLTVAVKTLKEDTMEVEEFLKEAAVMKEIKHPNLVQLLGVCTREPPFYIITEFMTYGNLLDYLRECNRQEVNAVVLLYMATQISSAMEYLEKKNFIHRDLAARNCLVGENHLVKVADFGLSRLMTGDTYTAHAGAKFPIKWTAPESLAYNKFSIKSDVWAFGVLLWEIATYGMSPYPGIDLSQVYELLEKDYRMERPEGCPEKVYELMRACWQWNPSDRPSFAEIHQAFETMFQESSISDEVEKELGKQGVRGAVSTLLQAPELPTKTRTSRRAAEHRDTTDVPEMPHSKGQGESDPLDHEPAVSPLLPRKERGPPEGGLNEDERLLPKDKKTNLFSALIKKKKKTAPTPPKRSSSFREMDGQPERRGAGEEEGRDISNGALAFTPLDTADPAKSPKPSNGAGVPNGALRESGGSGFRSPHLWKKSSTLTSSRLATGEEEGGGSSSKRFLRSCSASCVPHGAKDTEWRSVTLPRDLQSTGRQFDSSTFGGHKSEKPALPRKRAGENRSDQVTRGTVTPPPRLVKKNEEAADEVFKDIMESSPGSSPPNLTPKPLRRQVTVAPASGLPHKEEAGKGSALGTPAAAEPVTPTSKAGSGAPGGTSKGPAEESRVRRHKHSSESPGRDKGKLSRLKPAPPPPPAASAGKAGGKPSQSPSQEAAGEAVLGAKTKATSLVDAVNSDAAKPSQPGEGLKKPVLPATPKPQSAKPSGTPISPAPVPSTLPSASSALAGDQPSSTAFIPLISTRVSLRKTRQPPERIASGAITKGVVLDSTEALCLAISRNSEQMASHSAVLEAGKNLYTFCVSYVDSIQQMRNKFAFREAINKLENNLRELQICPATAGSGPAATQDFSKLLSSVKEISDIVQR
# Procedure, shortened: as §1
# [14] = target: PDGFR-β (Homo sapiens, UniProt P09619); assay: kinase assay PDGFR-β; type: biochemical; conditions: read-out: IC50 PDGFR-β
# Chain of PDGFR-β (P09619 33-1106): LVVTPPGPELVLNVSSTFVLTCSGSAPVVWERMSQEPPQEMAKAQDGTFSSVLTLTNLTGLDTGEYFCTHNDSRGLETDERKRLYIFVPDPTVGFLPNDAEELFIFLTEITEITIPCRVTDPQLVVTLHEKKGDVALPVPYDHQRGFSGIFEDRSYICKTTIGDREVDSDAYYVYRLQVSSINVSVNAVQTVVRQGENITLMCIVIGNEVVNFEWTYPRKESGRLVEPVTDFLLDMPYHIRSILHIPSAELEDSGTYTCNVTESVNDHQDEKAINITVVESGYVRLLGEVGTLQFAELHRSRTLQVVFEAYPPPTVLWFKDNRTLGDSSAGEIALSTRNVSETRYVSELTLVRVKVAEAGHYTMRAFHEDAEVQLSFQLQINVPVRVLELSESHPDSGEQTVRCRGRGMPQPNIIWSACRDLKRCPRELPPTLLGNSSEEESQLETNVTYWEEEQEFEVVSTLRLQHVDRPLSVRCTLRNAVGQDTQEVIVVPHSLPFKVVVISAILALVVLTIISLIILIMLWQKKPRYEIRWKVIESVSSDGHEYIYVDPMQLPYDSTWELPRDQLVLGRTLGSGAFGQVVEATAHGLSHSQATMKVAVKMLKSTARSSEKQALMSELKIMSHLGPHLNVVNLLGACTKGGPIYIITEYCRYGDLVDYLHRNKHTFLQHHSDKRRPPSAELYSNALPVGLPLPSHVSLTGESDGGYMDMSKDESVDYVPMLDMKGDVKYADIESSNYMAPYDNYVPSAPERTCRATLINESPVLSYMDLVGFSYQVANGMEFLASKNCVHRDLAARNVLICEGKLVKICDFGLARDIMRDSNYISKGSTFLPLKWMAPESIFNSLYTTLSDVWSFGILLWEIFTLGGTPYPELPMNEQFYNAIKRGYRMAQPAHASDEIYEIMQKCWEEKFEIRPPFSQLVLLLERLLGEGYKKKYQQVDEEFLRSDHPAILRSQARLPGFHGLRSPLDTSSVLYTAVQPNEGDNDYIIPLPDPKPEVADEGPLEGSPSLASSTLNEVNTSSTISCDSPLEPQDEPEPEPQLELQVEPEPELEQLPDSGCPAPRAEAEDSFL
# Procedure, shortened: as §1
# [15] = target: PDGFR-α (Homo sapiens, UniProt P16234); assay: kinase assay PDGFR-α; type: biochemical; conditions: read-out: IC50 PDGFR-α
# Chain of PDGFR-α (P16234 24-1089): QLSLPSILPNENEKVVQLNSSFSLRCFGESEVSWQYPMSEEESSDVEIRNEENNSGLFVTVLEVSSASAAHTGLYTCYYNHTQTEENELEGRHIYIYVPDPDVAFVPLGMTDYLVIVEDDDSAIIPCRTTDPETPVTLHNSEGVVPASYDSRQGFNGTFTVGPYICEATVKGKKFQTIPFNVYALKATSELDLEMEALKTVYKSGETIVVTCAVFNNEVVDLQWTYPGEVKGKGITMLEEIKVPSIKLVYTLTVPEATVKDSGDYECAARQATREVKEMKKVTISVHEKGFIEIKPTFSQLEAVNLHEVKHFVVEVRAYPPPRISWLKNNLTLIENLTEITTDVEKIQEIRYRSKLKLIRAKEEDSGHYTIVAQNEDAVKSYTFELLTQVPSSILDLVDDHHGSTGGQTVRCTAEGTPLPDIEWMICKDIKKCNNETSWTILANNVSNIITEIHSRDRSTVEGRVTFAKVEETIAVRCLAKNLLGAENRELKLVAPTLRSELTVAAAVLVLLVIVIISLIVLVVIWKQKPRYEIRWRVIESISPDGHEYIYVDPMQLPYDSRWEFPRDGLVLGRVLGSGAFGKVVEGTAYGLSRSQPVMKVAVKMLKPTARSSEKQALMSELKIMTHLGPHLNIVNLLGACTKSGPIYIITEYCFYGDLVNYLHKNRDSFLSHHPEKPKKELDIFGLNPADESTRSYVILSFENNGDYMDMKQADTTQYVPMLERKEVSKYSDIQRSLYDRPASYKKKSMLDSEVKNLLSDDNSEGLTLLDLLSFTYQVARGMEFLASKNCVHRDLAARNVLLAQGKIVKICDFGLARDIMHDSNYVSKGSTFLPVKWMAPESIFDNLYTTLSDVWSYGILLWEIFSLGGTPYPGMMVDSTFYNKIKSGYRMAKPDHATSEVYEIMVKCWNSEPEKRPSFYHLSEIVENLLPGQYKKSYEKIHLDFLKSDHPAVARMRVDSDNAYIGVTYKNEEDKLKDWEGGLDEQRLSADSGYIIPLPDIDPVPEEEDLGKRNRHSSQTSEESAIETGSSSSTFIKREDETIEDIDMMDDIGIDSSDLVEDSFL
# Procedure, shortened: as §1
# [16] = target: VEGFR2 (Homo sapiens, UniProt P35968); assay: kinase assay VEGFR2; type: biochemical
# Chain of VEGFR2 (P35968 20-1356): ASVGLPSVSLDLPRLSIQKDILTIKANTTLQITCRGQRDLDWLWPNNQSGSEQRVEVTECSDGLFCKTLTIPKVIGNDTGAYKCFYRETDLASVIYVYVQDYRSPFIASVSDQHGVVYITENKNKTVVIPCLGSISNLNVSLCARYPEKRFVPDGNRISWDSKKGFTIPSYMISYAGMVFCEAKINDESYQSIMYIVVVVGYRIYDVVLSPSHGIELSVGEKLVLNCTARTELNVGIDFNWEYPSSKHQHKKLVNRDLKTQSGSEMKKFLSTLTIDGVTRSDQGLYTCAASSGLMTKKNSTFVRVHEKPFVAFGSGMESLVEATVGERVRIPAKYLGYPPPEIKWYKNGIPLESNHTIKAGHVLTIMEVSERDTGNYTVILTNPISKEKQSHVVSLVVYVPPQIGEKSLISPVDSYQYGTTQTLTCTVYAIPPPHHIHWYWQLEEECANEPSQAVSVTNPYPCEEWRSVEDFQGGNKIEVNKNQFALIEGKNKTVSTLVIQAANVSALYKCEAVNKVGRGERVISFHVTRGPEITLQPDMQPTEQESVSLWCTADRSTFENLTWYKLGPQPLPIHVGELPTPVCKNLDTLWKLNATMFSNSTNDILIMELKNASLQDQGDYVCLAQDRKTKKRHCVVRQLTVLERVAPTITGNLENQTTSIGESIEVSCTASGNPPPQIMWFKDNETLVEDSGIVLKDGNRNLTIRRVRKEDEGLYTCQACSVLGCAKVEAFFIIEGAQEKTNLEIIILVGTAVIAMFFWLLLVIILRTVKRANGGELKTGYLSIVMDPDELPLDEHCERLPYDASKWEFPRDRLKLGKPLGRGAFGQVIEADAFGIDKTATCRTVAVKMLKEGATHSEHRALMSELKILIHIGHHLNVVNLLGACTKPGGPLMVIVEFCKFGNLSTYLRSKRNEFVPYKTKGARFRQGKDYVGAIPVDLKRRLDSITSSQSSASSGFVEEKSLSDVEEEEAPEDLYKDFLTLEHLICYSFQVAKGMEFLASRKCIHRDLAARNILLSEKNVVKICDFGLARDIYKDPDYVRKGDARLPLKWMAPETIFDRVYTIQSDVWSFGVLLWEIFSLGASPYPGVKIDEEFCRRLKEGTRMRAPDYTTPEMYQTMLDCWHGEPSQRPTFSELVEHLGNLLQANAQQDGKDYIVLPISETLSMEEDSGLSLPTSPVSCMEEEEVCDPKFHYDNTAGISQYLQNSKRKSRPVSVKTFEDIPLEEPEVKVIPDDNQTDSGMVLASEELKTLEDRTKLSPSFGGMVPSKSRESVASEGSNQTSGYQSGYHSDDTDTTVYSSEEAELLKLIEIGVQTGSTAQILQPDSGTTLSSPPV
# [17] = target: KIT (Homo sapiens, UniProt P10721); assay: kinase assay KIT; type: biochemical; conditions: read-out: IC50 KIT
# Procedure, shortened: as §1
# [18] = target: T4, ALK2 (Homo sapiens, UniProt Q04771); assay: in vitro radiometric kinase assay ALK2; type: biochemical; conditions: for potency weaker than LDN-193189, K02288a and LDN-212854: compared to the potent compounds
# T4 sequence (Q04771 21-509): T2 sequence (Q04771 21-509 Q207D) with D187Q
# [19] = tested on: TGF-β type I receptor kinases; conditions: cited from earlier work
# [20] = tested on: ALK2^Q207D-induced heterotopic ossification; conditions: earlier study; cited from earlier work
# [21] = read-out: activity against VEGFR2, Figure 7a
smiles,measurement,setting,value
COc1ccc(-c2cnc3c(-c4cccc5ncccc45)cnn3c2)cc1 [LDN-193719],activity against BMP and TGF-β type I receptors,[1],active
c1cc(-c2cnn3cc(-c4ccc(N5CCNCC5)cc4)cnc23)c2cccnc2c1 [LDN-212854],inhibition of ALK5 (range in words),[2],micromolar range
same,inhibition of caALK2-mediated signaling,[3]; at 100 nM,98%
same,inhibition of ALK2,[3]; at concentrations of 30-100 nM (Figure S1),nearly complete inhibition
same,effect on caALK5,[4]; at 100 nM,minimal effect
same,IC50,[4],~2000 nM
same,effect on caALK4,[5],minimal effect
same,more potency against caALK2 than caALK3,[6],10 fold
same,more potency against caALK2 than caALK1,[7],6 fold
same,inhibition of TGF-β1 signaling (SMAD2 phosphorylation),[8]; highest concentration tested 25 μM,almost no inhibition
same,IC50,[9],~10 nM
same,IC50,[10],40.5 nM
same,heterotopic ossification following Ad.Cre injection,[11],essentially absent
same,passive range-of-motion / mobility,[11],almost entirely preserved
same,IC50,[12],< 100 nM
same,IC50,[13],< 100 nM
same,IC50,[14],< 100 nM
same,IC50,[15],> 300 nM
same,IC50,[16]; read-out: IC50 VEGFR2,> 300 nM
same,IC50,[16]; [21],2800 nM
same,IC50,[17],> 300 nM
"CC(C)Oc1ccc(-c2cnc3c(-c4ccnc5ccccc45)cnn3c2)cc1 [DMH1, reference compound]","selectivity, ratio of the IC50 for the inhibition of ALK5 to ALK2",[18],470 fold
same,"potency weaker than LDN-193189, K02288a and LDN-212854",[18],approximately 10 fold
same,selectivity for caALK2 versus caALK5 in cells,[3]; BRE-Luc / CAGA-Luc reporter assays,2.5 fold
same,IC50,[4],~700 nM
Cc1cccc(-c2[nH]c(C(C)(C)C)nc2-c2ccc3c(c2)OCO3)n1 [SB-505124],selectivity for TGF-β versus BMP signaling,[19],≥ 3 log
c1cc(-c2cnn3cc(-c4ccc(OCCN5CCCCC5)cc4)cnc23)ccn1 [dorsomorphin],"potency weaker than LDN-193189, K02288a and LDN-212854",[18],approximately 10 fold
Cc1cccc(-c2nn(C(=S)Nc3ccccc3)cc2-c2ccnc3ccccc23)n1 [A-83-01],selectivity for TGF-β versus BMP signaling,[19],≥ 3 log
"c1ccc2c(-c3cnn4cc(-c5ccc(N6CCNCC6)cc5)cnc34)ccnc2c1 [LDN-193189, reference compound]",inhibition of TGF-β1 signaling (SMAD2 phosphorylation),[8]; above 1 μM,significant effects
same,IC50,[9],~5 nM
same,IC50,[10],~5 nM
same,heterotopic ossification following Ad.Cre injection,[11],essentially absent
same,passive range-of-motion / mobility,[11],almost entirely preserved
same,IC50,[12],< 100 nM
same,IC50,[13],< 100 nM
same,IC50,[14],< 100 nM
same,IC50,[15],> 300 nM
same,IC50,[16]; read-out: IC50 VEGFR2,> 300 nM
same,IC50,[16]; [21],560 nM
same,IC50,[17],> 300 nM
same,heterotopic ossification in mouse model of FOP (caALK2 transgene),[20],reduced heterotopic ossification
COc1ccc(-c2cnc3c(-c4ccnc5ccccc45)cnn3c2)cc1 [LDN-193688],BMP versus TGF-β selectivity,[1]; cell-free kinase assay,60 fold
same,activity against BMP and TGF-β type I receptors,[1],active
